Experiment [1] has as its target DNA-dependent protein kinase catalytic subunit (Homo sapiens, UniProt P78527). Put plainly: Inhibition of DNA-PK using EPPLSQEAFADLWKK as substrate after 5 mins by ADP-Glo kinase assay. (ADP-Glo first removes unused ATP, then detects ADP through luciferase.)
The target of experiment [2] is T1, Phosphatidylinositol 4,5-bisphosphate 3-kinase catalytic subunit delta isoform (Homo sapiens, UniProt O00329).
T1 sequence (O00329 whole entry): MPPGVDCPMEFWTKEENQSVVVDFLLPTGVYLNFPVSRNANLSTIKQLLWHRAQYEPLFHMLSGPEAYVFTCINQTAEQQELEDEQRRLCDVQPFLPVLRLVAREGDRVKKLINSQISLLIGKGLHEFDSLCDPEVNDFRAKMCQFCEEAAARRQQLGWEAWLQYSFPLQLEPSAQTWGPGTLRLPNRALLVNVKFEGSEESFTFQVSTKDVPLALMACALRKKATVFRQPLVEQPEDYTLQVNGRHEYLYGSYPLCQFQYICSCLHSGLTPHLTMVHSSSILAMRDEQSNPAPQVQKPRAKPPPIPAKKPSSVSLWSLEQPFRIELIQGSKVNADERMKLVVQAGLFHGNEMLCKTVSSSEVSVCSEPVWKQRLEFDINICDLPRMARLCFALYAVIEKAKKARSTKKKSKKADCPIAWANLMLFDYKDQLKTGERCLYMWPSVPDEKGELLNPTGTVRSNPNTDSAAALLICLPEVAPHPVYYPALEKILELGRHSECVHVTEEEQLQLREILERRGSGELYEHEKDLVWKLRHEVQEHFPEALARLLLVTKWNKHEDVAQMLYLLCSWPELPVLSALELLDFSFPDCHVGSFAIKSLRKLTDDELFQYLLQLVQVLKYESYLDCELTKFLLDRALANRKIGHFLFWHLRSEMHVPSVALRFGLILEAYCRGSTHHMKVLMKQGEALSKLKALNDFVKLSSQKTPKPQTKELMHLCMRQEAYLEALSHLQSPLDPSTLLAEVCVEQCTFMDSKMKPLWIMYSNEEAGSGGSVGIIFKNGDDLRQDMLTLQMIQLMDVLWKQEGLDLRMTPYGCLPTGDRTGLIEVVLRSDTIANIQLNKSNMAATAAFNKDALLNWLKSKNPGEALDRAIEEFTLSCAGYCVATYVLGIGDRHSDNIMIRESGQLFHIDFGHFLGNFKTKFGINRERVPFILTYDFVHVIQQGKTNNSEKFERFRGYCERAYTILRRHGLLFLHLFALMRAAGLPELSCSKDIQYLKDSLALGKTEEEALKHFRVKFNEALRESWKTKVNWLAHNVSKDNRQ
Put plainly: Inhibition of PI3Kdelta by HTRF assay in presence of ATP.

Experiment [3] concerns the target Phosphatidylinositol 4,5-bisphosphate 3-kinase catalytic subunit gamma isoform (Homo sapiens, UniProt P48736). Put plainly: Inhibition of PI3Kgamma by HTRF assay in presence of ATP. A general note: TR-FRET usually uses a lanthanide donor and a delayed reading to cut background.
The target of experiment [4] is Phosphatidylinositol 4,5-bisphosphate 3-kinase catalytic subunit beta isoform (Homo sapiens, UniProt P42338). Put plainly: Inhibition of PI3Kbeta by HTRF assay in presence of ATP.
In experiment [5] the target is Phosphatidylinositol 4,5-bisphosphate 3-kinase catalytic subunit alpha isoform (Homo sapiens, UniProt P42336). The experiment is described as follows: Inhibition of PI3Kalpha by HTRF assay in presence of ATP.
Chain of Phosphatidylinositol 4,5-bisphosphate 3-kinase catalytic subunit alpha isoform (P42336 whole entry, canonical isoform): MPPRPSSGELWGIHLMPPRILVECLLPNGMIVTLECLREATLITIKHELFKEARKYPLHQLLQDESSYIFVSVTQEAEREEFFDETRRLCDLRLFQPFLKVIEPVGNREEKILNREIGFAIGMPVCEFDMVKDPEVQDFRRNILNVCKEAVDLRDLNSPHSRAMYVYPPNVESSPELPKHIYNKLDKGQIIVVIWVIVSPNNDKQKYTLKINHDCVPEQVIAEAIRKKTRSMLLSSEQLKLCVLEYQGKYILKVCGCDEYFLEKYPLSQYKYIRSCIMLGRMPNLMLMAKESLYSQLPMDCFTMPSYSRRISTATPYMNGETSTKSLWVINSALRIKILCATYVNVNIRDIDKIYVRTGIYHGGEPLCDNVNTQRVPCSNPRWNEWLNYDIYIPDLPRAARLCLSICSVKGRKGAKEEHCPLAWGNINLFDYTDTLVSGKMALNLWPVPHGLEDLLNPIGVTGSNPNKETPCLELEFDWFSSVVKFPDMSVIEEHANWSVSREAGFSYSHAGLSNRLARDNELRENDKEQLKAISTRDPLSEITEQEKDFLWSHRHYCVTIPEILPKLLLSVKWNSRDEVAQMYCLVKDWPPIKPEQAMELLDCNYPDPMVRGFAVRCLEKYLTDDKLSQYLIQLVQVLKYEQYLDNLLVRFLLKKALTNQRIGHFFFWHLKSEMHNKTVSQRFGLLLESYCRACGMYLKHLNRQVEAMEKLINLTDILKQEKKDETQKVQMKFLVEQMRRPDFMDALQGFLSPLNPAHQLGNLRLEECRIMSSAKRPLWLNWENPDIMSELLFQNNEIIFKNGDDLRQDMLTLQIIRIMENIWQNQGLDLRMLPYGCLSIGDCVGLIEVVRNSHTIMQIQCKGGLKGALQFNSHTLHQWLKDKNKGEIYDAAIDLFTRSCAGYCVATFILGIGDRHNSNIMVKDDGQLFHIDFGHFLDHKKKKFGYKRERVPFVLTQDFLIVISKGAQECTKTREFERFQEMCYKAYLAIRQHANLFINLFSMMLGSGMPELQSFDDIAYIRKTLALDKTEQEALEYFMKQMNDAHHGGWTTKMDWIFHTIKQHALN
A short description of experiment [6]: Antiplatelet activity against human platelet assessed as inhibition of collagen-induced platelet aggregation incubated for 2 mins before collagen induction by two-channel platelet aggregometer. Type of experiment: functional, cell-based. In short, it runs like this: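 Venous blood from healthy, drug-free volunteers collected into trisodium citrate 22.0 g/L. Aggregation was measured optically in a two-channel aggregometer, following an earlier protocol.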

Molecules are shown by their SMILES. pIC50: −log10 of the molar value.

Broadly, the pIC50 is the IC50 on a negative log10 scale, so that one unit is a factor of ten.

Chain of DNA-dependent protein kinase catalytic subunit (P78527 whole entry, canonical isoform): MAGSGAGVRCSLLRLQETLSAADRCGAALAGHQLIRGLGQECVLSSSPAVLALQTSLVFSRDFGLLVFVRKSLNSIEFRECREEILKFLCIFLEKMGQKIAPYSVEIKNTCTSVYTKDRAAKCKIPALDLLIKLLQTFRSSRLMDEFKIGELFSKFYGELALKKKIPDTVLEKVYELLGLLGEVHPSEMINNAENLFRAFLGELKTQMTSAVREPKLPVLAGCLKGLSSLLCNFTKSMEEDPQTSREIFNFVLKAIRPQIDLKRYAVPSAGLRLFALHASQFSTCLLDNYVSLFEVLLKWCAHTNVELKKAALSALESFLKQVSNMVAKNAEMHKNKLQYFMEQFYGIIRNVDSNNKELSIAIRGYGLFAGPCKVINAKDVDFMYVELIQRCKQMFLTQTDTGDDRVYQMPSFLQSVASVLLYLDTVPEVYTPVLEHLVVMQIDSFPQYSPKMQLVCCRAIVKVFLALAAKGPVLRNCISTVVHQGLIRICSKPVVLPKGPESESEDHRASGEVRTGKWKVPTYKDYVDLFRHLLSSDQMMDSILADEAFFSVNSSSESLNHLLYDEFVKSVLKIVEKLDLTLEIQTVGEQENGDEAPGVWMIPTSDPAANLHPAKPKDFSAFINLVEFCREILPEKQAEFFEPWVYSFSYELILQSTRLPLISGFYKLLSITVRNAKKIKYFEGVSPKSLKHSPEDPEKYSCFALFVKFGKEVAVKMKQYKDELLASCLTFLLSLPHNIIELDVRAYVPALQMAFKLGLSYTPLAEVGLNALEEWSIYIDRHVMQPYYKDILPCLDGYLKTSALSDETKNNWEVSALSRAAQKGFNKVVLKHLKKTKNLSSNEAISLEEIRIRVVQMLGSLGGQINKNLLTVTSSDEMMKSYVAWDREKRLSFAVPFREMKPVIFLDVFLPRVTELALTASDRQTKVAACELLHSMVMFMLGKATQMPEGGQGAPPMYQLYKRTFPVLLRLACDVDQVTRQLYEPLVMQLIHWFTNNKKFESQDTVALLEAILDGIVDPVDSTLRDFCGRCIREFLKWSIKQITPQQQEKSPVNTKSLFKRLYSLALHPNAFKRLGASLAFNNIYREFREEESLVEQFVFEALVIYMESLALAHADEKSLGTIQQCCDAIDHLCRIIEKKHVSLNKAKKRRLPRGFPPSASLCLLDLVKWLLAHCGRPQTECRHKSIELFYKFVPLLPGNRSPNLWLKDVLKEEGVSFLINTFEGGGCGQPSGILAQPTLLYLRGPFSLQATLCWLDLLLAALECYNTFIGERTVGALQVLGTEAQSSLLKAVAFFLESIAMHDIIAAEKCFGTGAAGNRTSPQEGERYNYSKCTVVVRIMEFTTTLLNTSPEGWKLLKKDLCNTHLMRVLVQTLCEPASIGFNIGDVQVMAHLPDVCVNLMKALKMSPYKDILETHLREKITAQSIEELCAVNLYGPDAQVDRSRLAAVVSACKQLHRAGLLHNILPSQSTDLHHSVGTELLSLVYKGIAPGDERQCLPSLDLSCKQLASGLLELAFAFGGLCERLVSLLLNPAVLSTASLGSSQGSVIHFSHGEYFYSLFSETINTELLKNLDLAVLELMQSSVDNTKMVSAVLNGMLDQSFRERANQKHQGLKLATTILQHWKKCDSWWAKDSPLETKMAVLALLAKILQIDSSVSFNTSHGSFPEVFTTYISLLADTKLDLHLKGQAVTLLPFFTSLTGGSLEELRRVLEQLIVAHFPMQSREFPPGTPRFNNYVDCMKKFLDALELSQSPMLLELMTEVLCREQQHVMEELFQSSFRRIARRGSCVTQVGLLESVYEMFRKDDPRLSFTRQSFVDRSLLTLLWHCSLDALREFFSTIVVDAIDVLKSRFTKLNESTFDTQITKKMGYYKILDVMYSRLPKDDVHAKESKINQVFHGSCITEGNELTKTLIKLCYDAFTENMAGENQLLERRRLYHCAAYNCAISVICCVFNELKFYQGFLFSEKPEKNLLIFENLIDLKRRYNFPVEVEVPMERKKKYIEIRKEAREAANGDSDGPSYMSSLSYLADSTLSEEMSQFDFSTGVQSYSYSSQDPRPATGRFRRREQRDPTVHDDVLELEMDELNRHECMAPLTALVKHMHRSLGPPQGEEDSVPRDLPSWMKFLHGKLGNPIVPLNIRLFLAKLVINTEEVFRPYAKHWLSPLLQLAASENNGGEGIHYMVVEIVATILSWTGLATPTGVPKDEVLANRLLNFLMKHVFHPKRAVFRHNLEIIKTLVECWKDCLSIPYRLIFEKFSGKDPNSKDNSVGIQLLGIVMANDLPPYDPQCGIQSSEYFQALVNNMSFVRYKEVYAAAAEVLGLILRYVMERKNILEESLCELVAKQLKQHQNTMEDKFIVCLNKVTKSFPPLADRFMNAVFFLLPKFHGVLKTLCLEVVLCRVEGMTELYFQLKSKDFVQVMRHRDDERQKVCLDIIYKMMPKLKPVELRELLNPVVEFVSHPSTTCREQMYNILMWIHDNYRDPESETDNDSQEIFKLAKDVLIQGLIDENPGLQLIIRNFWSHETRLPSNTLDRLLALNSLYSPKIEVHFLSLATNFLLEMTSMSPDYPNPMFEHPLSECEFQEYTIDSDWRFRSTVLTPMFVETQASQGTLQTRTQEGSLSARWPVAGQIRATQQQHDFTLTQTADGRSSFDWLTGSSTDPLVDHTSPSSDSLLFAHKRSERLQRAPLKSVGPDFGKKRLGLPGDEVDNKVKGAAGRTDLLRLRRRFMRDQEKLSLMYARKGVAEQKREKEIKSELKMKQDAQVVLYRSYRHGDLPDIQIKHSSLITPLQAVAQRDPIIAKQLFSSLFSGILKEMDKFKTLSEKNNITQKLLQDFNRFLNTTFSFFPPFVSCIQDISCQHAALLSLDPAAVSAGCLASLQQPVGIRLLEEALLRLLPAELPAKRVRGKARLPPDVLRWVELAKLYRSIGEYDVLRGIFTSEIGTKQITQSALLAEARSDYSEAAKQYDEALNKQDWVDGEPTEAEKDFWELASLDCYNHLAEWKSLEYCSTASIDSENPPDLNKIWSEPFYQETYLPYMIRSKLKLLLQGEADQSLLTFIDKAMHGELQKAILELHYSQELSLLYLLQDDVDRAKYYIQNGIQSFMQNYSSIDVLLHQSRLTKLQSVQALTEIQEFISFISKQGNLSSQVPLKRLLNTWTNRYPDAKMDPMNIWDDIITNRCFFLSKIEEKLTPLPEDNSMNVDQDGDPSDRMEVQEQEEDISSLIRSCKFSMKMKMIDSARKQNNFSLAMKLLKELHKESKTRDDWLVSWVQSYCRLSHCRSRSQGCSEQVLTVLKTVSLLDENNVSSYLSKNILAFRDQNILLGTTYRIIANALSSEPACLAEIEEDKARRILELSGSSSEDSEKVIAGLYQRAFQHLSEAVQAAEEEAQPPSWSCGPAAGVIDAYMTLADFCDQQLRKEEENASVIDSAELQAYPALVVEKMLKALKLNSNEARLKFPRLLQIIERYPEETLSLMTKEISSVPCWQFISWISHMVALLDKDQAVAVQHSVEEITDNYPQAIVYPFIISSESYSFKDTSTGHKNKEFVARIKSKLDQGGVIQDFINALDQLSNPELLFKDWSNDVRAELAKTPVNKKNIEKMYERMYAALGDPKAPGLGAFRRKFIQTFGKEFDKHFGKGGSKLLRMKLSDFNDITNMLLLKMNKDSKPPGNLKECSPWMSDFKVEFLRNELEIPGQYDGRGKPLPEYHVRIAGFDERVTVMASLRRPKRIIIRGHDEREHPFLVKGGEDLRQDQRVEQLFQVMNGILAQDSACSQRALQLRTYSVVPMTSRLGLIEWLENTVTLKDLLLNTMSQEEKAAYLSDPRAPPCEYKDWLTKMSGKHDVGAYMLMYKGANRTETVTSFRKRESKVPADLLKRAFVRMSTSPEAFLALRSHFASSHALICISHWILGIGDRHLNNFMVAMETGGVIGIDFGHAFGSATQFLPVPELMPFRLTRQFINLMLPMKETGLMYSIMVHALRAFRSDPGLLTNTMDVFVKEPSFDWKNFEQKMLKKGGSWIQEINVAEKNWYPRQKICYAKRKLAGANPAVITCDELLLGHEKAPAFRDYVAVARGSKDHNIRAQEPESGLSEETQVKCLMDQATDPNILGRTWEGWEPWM

For the compound `CN1CCN(CCOc2cccc3c(=O)nc(N4CCOCC4)oc23)CC1`, the negative-log IC50 (pIC50) in experiment [1] was 5.77.

Consider `O=c1nc(N2CCOCC2)oc2cc(OCc3ccccn3)ccc12`, for which, in experiment [1], the pIC50 was 5.57.

`Cc1c(OCc2ccccn2)ccc2c(=O)nc(N3CCOCC3)oc12` gave a pIC50 in experiment [1] of 5.89.

For `O=c1nc(N2CCOCC2)oc2cc(OCc3cccnc3)ccc12`, the pIC50 in experiment [1] is 5.60.

On to `Cc1c(OCc2cccnc2)ccc2c(=O)nc(N3CCOCC3)oc12`, for which the negative logarithm of the IC50 (pIC50) is 6.55 in experiment [1]; 5.69 in experiment [2]; 6.14 in experiment [3]; 6.85 in experiment [4]; 6.89 in experiment [5].

Consider `O=c1nc(N2CCOCC2)oc2c(OCc3cccnc3)cccc12`, for which the pIC50 in experiment [1] is 6.44.

For the compound `O=c1nc(N2CCOCC2)oc2cc(OCc3ccncc3)ccc12`, in experiment [1], the pIC50 is 5.38.

In experiment [1], `Cc1c(OCc2ccncc2)ccc2c(=O)nc(N3CCOCC3)oc12` showed a pIC50 of 5.92.

In turn, `O=c1nc(N2CCOCC2)oc2c(OCc3ccncc3)cccc12` had a pIC50 in experiment [1] of 5.80.

As for `O=c1nc(Nc2cccnc2)oc2c(-c3ccccc3)cccc12`, in experiment [6], the negative logarithm of the IC50 (pIC50) is 4.12.

In the case of `O=c1nc(Nc2cccnc2)oc2ccccc12`, the pIC50 in experiment [6] was 4.05.

For the compound `Cc1cccc2c(=O)nc(N(Cc3cccnc3)c3cccnc3)oc12`, the pIC50 in experiment [6] was 4.00.

In the case of `O=c1nc(N(Cc2cccnc2)c2cccnc2)oc2c(-c3ccccc3)cccc12`, the pIC50 in experiment [6] is 4.19.

For `O=c1nc(N(Cc2ccncc2)c2cccnc2)oc2c(-c3ccccc3)cccc12`, in experiment [6], the negative logarithm of the IC50 (pIC50) is 4.12.

Consider `O=c1nc(N(Cc2ccncc2)c2cccnc2)oc2cc(OCc3ccncc3)ccc12`, for which the pIC50 in experiment [6] was 4.26.

Turning to `Cc1c(OCc2ccccn2)ccc2c(=O)nc(N(Cc3ccccn3)c3cccnc3)oc12`, the negative-log IC50 (pIC50) in experiment [6] is 4.46.

Consider `Cc1c(OCc2cccnc2)ccc2c(=O)nc(N(Cc3cccnc3)c3cccnc3)oc12`, for which the pIC50 in experiment [1] is 5.60; in experiment [6] it was 5.00.

On to `Cc1c(OCc2ccccn2)ccc2c(=O)n(Cc3ccccn3)c(=O)oc12`, for which the pIC50 in experiment [6] was 4.07.

Regarding `Cc1c(OCc2cccnc2)ccc2c(=O)n(Cc3cccnc3)c(=O)oc12`, the negative logarithm of the IC50 (pIC50) is 5.00 in experiment [1] and 4.12 in experiment [6].

For `Cc1c(OCc2ccccc2)ccc2c(=O)n(Cc3ccccc3)c(=O)oc12`, the pIC50 in experiment [6] was 4.07.

`O=c1nc(N2CCOCC2)oc2c(OCc3ccccn3)cccc12`: the pIC50 in experiment [1] is 6.21.

In turn, `Cc1cccc2c(=O)nc(N(Cc3ccccn3)c3cccnc3)oc12` had a negative-log IC50 (pIC50) in experiment [1] of 4.60.

For `O=c1nc(N(Cc2ccccn2)c2cccnc2)oc2c(OCc3ccccn3)cccc12`, in experiment [1], the negative-log IC50 (pIC50) was 5.11.

`O=c1nc(N(Cc2cccnc2)c2cccnc2)oc2c(OCc3cccnc3)cccc12`: the pIC50 in experiment [1] is 4.87.

In experiment [1], `O=c1nc(N(Cc2ccccn2)c2cccnc2)oc2cc(OCc3ccccn3)ccc12` gave a pIC50 of 5.24.

As to `O=c1nc(N(Cc2cccnc2)c2cccnc2)oc2cc(OCc3cccnc3)ccc12`, the pIC50 in experiment [1] was 4.83.

Regarding `O=c1nc(N2CCOCC2)oc2c(-c3ccccc3)cccc12`, the pIC50 in experiment [1] is 6.52; in experiment [2], 6.02; in experiment [3], 5.82; in experiment [4] it was 5.47; in experiment [5] it was 5.39.

For `CN1CCN(CCOc2ccc3c(=O)nc(N4CCOCC4)oc3c2)CC1`, in experiment [1], the pIC50 was 5.17.

For `Cc1c(OCCN2CCN(C)CC2)ccc2c(=O)nc(N3CCOCC3)oc12`, the pIC50 is 6.30 in experiment [1]; no more than 4.00 in experiment [2]; no more than 4.00 in experiment [3]; no more than 4.00 in experiment [4]; no more than 4.00 in experiment [5].

Values taken from ChEMBL document CHEMBL2203170, “Synthesis, DNA-PK inhibition, anti-platelet activity studies of 2-(N-substituted-3-aminopyridine)-substituted-1,3-benzoxazines and DNA-PK and PI3K inhibition, homology modelling studies of 2-morpholino-(7,8-di and 8-substituted)-1,3-benzoxazines” (Eur J Med Chem, 2012).
